# ChEMBL document CHEMBL1157639, “Identification of inhibitors of drug-resistant Candida albicans strains from a library of bicyclic peptidomimetic compounds” (2010)
# Key:
# Candida albicans [1] = assay: Antifungal activity against Candida albicans SA40 infected in Wistar rat estrogen-dependent fungal vaginitis model assessed as fungal burden at 10 ug administered intravaginally 48 hrs after fungal infection measured on day 21 after infection; assay type: functional, Vagina
# How it was run: (§1)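 Oophorectomized female Wistar rats (80-100 g) got 0.5 mg estradiol benzoate s.c. Six days later they were inoculated intravaginally with >10⁷ YPD-grown yeast cells (28 °C, washed, hemocytometer-counted) in 0.1 mL saline. Treatment was given intravaginally at 1, 24 and 48 h post-challenge. Burden was counted by culturing 100 μL vaginal fluid on Sabouraud-chloramphenicol (50 μg/mL) agar, as CFU/mL ×1000, through day 28.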
# Candida albicans [2] = assay: Antifungal activity against pharmacoresistant Candida albicans AIDS68 infected in Wistar rat estrogen-dependent fungal vaginitis model assessed as fungal burden at 10 ug administered intravaginally 48 hrs after fungal infection measured on day 7 after infection; assay type: functional, Vagina; how it was run: as §1
# Candida albicans [3] = assay: Antifungal activity against pharmacoresistant Candida albicans AIDS68 infected in Wistar rat estrogen-dependent fungal vaginitis model assessed as fungal burden at 10 ug administered intravaginally 48 hrs after fungal infection measured on day 21 after infection; assay type: functional, Vagina; how it was run: as §1
# Candida albicans [4] = assay: Antifungal activity against Candida albicans SA40 infected in Wistar rat estrogen-dependent fungal vaginitis model assessed as fungal burden at 10 ug administered intravaginally 48 hrs after fungal infection measured on day 5 after infection; assay type: functional, Vagina; how it was run: as §1
# Candida albicans [5] = assay: Antifungal activity against pharmacoresistant Candida albicans AIDS68 infected in Wistar rat estrogen-dependent fungal vaginitis model assessed as fungal burden at 10 ug administered intravaginally 1 hr after fungal infection measured on day 1 after infection; assay type: functional, Vagina; how it was run: as §1
# Candida albicans [6] = assay: Antifungal activity against Candida albicans SA40 infected in Wistar rat estrogen-dependent fungal vaginitis model assessed as fungal burden at 10 ug administered intravaginally 24 hrs after fungal infection measured on day 2 after infection; assay type: functional, Vagina; how it was run: as §1
# Candida albicans [7] = assay: Antifungal activity against pharmacoresistant Candida albicans AIDS68 infected in Wistar rat estrogen-dependent fungal vaginitis model assessed as fungal burden at 10 ug administered intravaginally 48 hrs after fungal infection measured on day 14 after infection; assay type: functional, Vagina; how it was run: as §1
# Candida albicans [8] = assay: Antifungal activity against pharmacoresistant Candida albicans AIDS68 infected in Wistar rat estrogen-dependent fungal vaginitis model assessed as fungal burden at 10 ug administered intravaginally 24 hrs after fungal infection measured on day 2 after infection; assay type: functional, Vagina; how it was run: as §1
# Candida albicans [9] = assay: Antifungal activity against Candida albicans SA40 infected in Wistar rat estrogen-dependent fungal vaginitis model assessed as fungal burden at 10 ug administered intravaginally 1 hr after fungal infection measured on day 1 after infection; assay type: functional, Vagina; how it was run: as §1
# Candida albicans [10] = assay: Antifungal activity against Candida albicans SA40 infected in Wistar rat estrogen-dependent fungal vaginitis model assessed as fungal burden at 10 ug administered intravaginally 48 hrs after fungal infection measured on day 7 after infection; assay type: functional, Vagina; how it was run: as §1
# Candida albicans [11] = assay: Antifungal activity against pharmacoresistant Candida albicans AIDS68 infected in Wistar rat estrogen-dependent fungal vaginitis model assessed as fungal burden at 10 ug administered intravaginally 48 hrs after fungal infection measured on day 5 after infection; assay type: functional, Vagina; how it was run: as §1
# Candida albicans [12] = assay: Antifungal activity against Candida albicans SA40 infected in Wistar rat estrogen-dependent fungal vaginitis model assessed as fungal burden at 10 ug administered intravaginally 48 hrs after fungal infection measured on day 28 after infection; assay type: functional, Vagina; how it was run: as §1
# Candida albicans [13] = assay: Antifungal activity against Candida albicans SA40 infected in Wistar rat estrogen-dependent fungal vaginitis model assessed as fungal burden at 10 ug administered intravaginally 48 hrs after fungal infection measured on day 14 after infection; assay type: functional, Vagina; how it was run: as §1
# Candida albicans [14] = assay: Antifungal activity against Candida albicans SA40 infected in Wistar rat estrogen-dependent fungal vaginitis model assessed as fungal burden at 10 ug administered intravaginally 1 hr after fungal infection measured within 1 day of infection; assay type: functional, Vagina; how it was run: as §1
# Candida albicans [15] = assay: Antifungal activity against pharmacoresistant Candida albicans AIDS68 infected in Wistar rat estrogen-dependent fungal vaginitis model assessed as fungal burden at 10 ug administered intravaginally 48 hrs after fungal infection measured on day 28 after infection; assay type: functional, Vagina; how it was run: as §1
# Candida albicans [16] = assay: Antifungal activity against pharmacoresistant Candida albicans AIDS68 infected in Wistar rat estrogen-dependent fungal vaginitis model assessed as fungal burden at 10 ug administered intravaginally 1 hr after fungal infection measured within 1 day of infection; assay type: functional, Vagina; how it was run: as §1
# Candida albicans [17] = assay: Antifungal activity against Candida albicans SA40 infected in Wistar rat estrogen-dependent fungal vaginitis model assessed as fungal burden at 10 uM administered intravaginally 1 hr after fungal infection measured within 1 day of infection; assay type: functional, Vagina; how it was run: as §1
# Candida albicans [18] = assay: Antifungal activity against pharmacoresistant Candida albicans AIDS68 infected in Wistar rat estrogen-dependent fungal vaginitis model assessed as fungal burden at 10 uM administered intravaginally 48 hrs after fungal infection measured on day 21 after infection; assay type: functional, Vagina; how it was run: as §1
# Candida albicans [19] = assay: Antifungal activity against Candida albicans SA40 infected in Wistar rat estrogen-dependent fungal vaginitis model assessed as fungal burden at 10 uM administered intravaginally 1 hr after fungal infection measured on day 1 after infection; assay type: functional, Vagina
# How it was run: (§2)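 Oophorectomized female Wistar rats (80-100 g), given 0.5 mg estradiol benzoate subcutaneously, were challenged intravaginally six days later with >10⁷ YPD-grown yeast cells in 0.1 mL saline. Compound at 10 μM was instilled intravaginally at 1, 24 and 48 h post-challenge. Vaginal fluid samples (100 μL) were plated on Sabouraud agar with chloramphenicol (50 μg/mL), and burden was expressed as CFU/mL ×1000.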
# Candida albicans [20] = assay: Antifungal activity against Candida albicans SA40 infected in Wistar rat estrogen-dependent fungal vaginitis model assessed as fungal burden at 10 uM administered intravaginally 48 hrs after fungal infection measured on day 21 after infection; assay type: functional, Vagina; how it was run: as §2
# Candida albicans [21] = assay: Antifungal activity against pharmacoresistant Candida albicans AIDS68 infected in Wistar rat estrogen-dependent fungal vaginitis model assessed as fungal burden at 10 uM administered intravaginally 24 hrs after fungal infection measured on day 2 after infection; assay type: functional, Vagina; how it was run: as §1
# [22] = target: Secreted aspartic protease 2 (Candida albicans) (UniProt P0CS83); assay: Inhibition of Candida albicans SAP2 at 2 uM by spectrophotometry relative to pepstatin A
# How it was run: (§3)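 Sample was mixed with 1% (w/v) BSA substrate in 50 mM sodium citrate, pH 3.2, plus SAP2 protease (1 μg/mL stock solution) and incubated 30 min at 37 °C. The reaction was stopped with 10% TCA, kept 30 min on ice, and centrifuged; supernatant A280 was read. Percent inhibition was taken from ΔOD, with control proteinase minus proteinase plus pepstatin A set as 100%.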
# Candida albicans [23] = assay: Antifungal activity against pharmacoresistant Candida albicans AIDS68 infected in Wistar rat estrogen-dependent fungal vaginitis model assessed as fungal burden at 10 uM administered intravaginally 48 hrs after fungal infection measured on day 5 after infection; assay type: functional, Vagina; how it was run: as §1
# Candida albicans [24] = assay: Antifungal activity against Candida albicans SA40 infected in Wistar rat estrogen-dependent fungal vaginitis model assessed as fungal burden at 10 uM administered intravaginally 48 hrs after fungal infection measured on day 7 after infection; assay type: functional, Vagina; how it was run: as §2
# Candida albicans [25] = assay: Antifungal activity against Candida albicans SA40 infected in Wistar rat estrogen-dependent fungal vaginitis model assessed as fungal burden at 10 uM administered intravaginally 48 hrs after fungal infection measured on day 14 after infection; assay type: functional, Vagina; how it was run: as §2
# Candida albicans [26] = assay: Antifungal activity against pharmacoresistant Candida albicans AIDS68 infected in Wistar rat estrogen-dependent fungal vaginitis model assessed as fungal burden at 10 uM administered intravaginally 1 hr after fungal infection measured on day 1 after infection; assay type: functional, Vagina; how it was run: as §1
# [27] = target: Secreted aspartic protease 2 (Candida albicans) (UniProt P0CS83); assay: Inhibition of Candida albicans SAP2 at 0.2 uM by spectrophotometry relative to pepstatin A; how it was run: as §3
# [28] = target: Secreted aspartic protease 2 (Candida albicans) (UniProt P0CS83); assay: Inhibition of Candida albicans SAP2 at 0.02 uM by spectrophotometry relative to pepstatin A; how it was run: as §3
# Candida albicans [29] = assay: Antifungal activity against Candida albicans SA40 infected in Wistar rat estrogen-dependent fungal vaginitis model assessed as fungal burden at 10 uM administered intravaginally 48 hrs after fungal infection measured on day 28 after infection; assay type: functional, Vagina; how it was run: as §1
# [30] = target: Secreted aspartic protease 2 (Candida albicans) (UniProt P0CS83); assay: Inhibition of Candida albicans SAP2 at 10 uM by spectrophotometry relative to pepstatin A; how it was run: as §3
# [31] = target: Secreted aspartic protease 2 (Candida albicans) (UniProt P0CS83); assay: Inhibition of Candida albicans SAP2 at 20 uM by spectrophotometry relative to pepstatin A; how it was run: as §3
# Candida albicans [32] = assay: Antifungal activity against pharmacoresistant Candida albicans AIDS68 infected in Wistar rat estrogen-dependent fungal vaginitis model assessed as fungal burden at 10 uM administered intravaginally 48 hrs after fungal infection measured on day 7 after infection; assay type: functional, Vagina; how it was run: as §1
# Candida albicans [33] = assay: Antifungal activity against Candida albicans SA40 infected in Wistar rat estrogen-dependent fungal vaginitis model assessed as fungal burden at 10 uM administered intravaginally 48 hrs after fungal infection measured on day 5 after infection; assay type: functional, Vagina; how it was run: as §2
# Candida albicans [34] = assay: Antifungal activity against Candida albicans SA40 infected in Wistar rat estrogen-dependent fungal vaginitis model assessed as fungal burden at 10 uM administered intravaginally 24 hrs after fungal infection measured on day 2 after infection; assay type: functional, Vagina; how it was run: as §2
# Candida albicans [35] = assay: Antifungal activity against pharmacoresistant Candida albicans AIDS68 infected in Wistar rat estrogen-dependent fungal vaginitis model assessed as fungal burden at 10 uM administered intravaginally 48 hrs after fungal infection measured on day 28 after infection; assay type: functional, Vagina; how it was run: as §1
# Candida albicans [36] = assay: Antifungal activity against pharmacoresistant Candida albicans AIDS68 infected in Wistar rat estrogen-dependent fungal vaginitis model assessed as fungal burden at 10 uM administered intravaginally 48 hrs after fungal infection measured on day 14 after infection; assay type: functional, Vagina; how it was run: as §1
# [37] = target: Secreted aspartic protease 2 (Candida albicans) (UniProt P0CS83); assay: Inhibition of Candida albicans SAP2 at 10 uM by spectrophotometry; how it was run: as §3
# Sequence of Secreted aspartic protease 2 (Candida albicans) (P0CS83 57-398 limits assumed): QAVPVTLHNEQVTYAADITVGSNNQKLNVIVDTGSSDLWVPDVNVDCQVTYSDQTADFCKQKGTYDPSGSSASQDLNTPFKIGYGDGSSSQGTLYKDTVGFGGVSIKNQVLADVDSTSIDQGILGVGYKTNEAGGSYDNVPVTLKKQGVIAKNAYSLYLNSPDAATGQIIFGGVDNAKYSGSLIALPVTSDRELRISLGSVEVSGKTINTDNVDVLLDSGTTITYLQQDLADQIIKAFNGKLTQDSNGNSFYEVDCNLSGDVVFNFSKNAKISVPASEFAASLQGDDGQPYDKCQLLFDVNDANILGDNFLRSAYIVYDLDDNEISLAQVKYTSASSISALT
SMILES,Activity (Candida albicans [1]) [×10³ CFU/ml],Activity (Candida albicans [2]) [×10³ CFU/ml],Activity (Candida albicans [3]) [×10³ CFU/ml],Activity (Candida albicans [4]) [×10³ CFU/ml],Activity (Candida albicans [5]) [×10³ CFU/ml],Activity (Candida albicans [6]) [×10³ CFU/ml],Activity (Candida albicans [7]) [×10³ CFU/ml],Activity (Candida albicans [8]) [×10³ CFU/ml],Activity (Candida albicans [9]) [×10³ CFU/ml],Activity (Candida albicans [10]) [×10³ CFU/ml],Activity (Candida albicans [11]) [×10³ CFU/ml],Activity (Candida albicans [12]) [×10³ CFU/ml],Activity (Candida albicans [13]) [×10³ CFU/ml],Activity (Candida albicans [14]) [×10³ CFU/ml],Activity (Candida albicans [17]) [×10³ CFU/ml],Activity (Candida albicans [19]) [×10³ CFU/ml],Activity (Candida albicans [20]) [×10³ CFU/ml],Activity (Candida albicans [21]) [×10³ CFU/ml],inhibition [30] [%],inhibition [31] [%],also measured
CC(C)CC(=O)N[C@H](C(=O)N[C@H](C(=O)N[C@@H](CC(C)C)[C@@H](O)CC(=O)N[C@@H](C)C(=O)N[C@@H](CC(C)C)[C@@H](O)CC(=O)O)C(C)C)C(C)C [PEPSTATIN],5,30,3.8,32.4,58.4,51,19.8,52,56.8,28,37.2,0,9.4,>100,,,,,,,
OC(Cn1cncn1)(Cn1cncn1)c1ccc(F)cc1F [FLUCONAZOLE],1.25,44,11.7,25.7,100,49.7,18.7,93,53.5,11.7,61,0,5,100,,,,,,,Activity (Candida albicans [15]): 0 ×10³ CFU/ml; Activity (Candida albicans [16]): >100 ×10³ CFU/ml
O=C([C@@H]1O[C@H]2CN(Cc3ccccc3)C(=O)[C@@H]1O2)N1CCCCC1,,,,,,,,,,,,,,,>100,70,8,62.6,67,74,Activity (Candida albicans [18]): 3.4 ×10³ CFU/ml; inhibition [22]: 50%; Activity (Candida albicans [23]): 40.6 ×10³ CFU/ml; Activity (Candida albicans [24]): 30.6 ×10³ CFU/ml; Activity (Candida albicans [25]): 14.4 ×10³ CFU/ml; Activity (Candida albicans [26]): 71.8 ×10³ CFU/ml; inhibition [27]: 19%; inhibition [28]: 0%; Activity (Candida albicans [29]): 1.2 ×10³ CFU/ml; Activity (Candida albicans [32]): 23.2 ×10³ CFU/ml; Activity (Candida albicans [33]): 39.2 ×10³ CFU/ml; Activity (Candida albicans [34]): 57.6 ×10³ CFU/ml; Activity (Candida albicans [35]): 0 ×10³ CFU/ml; Activity (Candida albicans [36]): 12.8 ×10³ CFU/ml
CC(C)C[C@@H](CO)NC(=O)[C@@H]1O[C@H]2CN(Cc3ccccc3)C(=O)[C@@H]1O2,,,,,,,,,,,,,,,100,61,4.2,55.4,61,71,inhibition [22]: 6.9%; Activity (Candida albicans [23]): 26.8 ×10³ CFU/ml; Activity (Candida albicans [24]): 28.8 ×10³ CFU/ml; Activity (Candida albicans [25]): 14 ×10³ CFU/ml; Activity (Candida albicans [26]): 61.6 ×10³ CFU/ml; inhibition [28]: 1.4%; Activity (Candida albicans [29]): 2.2 ×10³ CFU/ml; Activity (Candida albicans [32]): 22.8 ×10³ CFU/ml; Activity (Candida albicans [33]): 35.8 ×10³ CFU/ml; Activity (Candida albicans [34]): 58 ×10³ CFU/ml; Activity (Candida albicans [35]): 0 ×10³ CFU/ml; Activity (Candida albicans [36]): 11.2 ×10³ CFU/ml
CCOC(=O)N1CCN(C(=O)[C@@H]2O[C@H]3CN(Cc4ccccc4)C(=O)[C@@H]2O3)CC1,,,,,,,,,,,,,,,,,,,19,74,inhibition [37]: 10%
